Consider 5 compounds from article PMC4687050 (Nature chemical biology, 2014).

One assay concerns ERK1/2. Kind of assay: Bio-layer interferometry binding kinetics. The following applies: BLI, 25 °C. Also noted: species or system human. The gist of the method:
(§1)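 Kinetics by bio-layer interferometry at 25 °C in 20 mM HEPES pH 7.5, 150 mM NaCl, 0.5 mM TCEP. Biotinylated kinases were captured on streptavidin biosensors. Association and dissociation phases ran 600 s each over several compound concentrations. Controls were protein-coated sensors without compound and uncoated sensors with compound. Data were double-referenced and fitted for binding constants.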
On the technique in general: Biolayer interferometry detects binding as a change in optical thickness at a sensor tip.

The next assay has as its system MDA-MB 231 cells. Kind of assay: Growth of cells with doxycycline-induced BRCA2 shRNA depletion. The format is cell-based, human. A digest of the protocol:
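MDA-MB-231 cells carrying a doxycycline-inducible BRCA2 shRNA were seeded at 2500 cells/well in DMEM/10% FBS with penicillin/streptomycin and treated with ERK inhibitors over a concentration range. Cell number was read after 2 h in resazurin-containing medium, by fluorescence at 590 nm.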

In the next assay the target is CSNK2A2 (Homo sapiens, UniProt P19784). The assay can be described thus: Enzymatic IC50 assay. In kind it is biochemical.
In assay [1] the target is Cdc2-like kinase 2 (CLK2) (Homo sapiens, UniProt P49760). The assay can be described thus: Enzymatic IC50 assay. In kind it is biochemical.
For assay [2], the target named is T1, ERK1 (Homo sapiens, UniProt P27361). Kind of assay: Isothermal titration calorimetry. The format is binding. The following applies: ITC. A general note: ITC needs no label: the signal is the heat of the interaction.
The next assay concerns HEK293T cells. The assay can be described thus: Cell survival of BRCA2 siRNA knock-down cells. In kind it is cell-based, human. The gist of the method:
(§2)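 HEK293T cells were reverse-transfected with 40 nM siRNA per plate (Dharmafect 1), with GFP siRNA as control, then reseeded after overnight incubation. They were transfected again on day 3. For the RAD51 arm, knockdown was verified by Western blot at 12 h and day 6, with six-day compound exposure. Cells were grown in DMEM/10% FBS; viability was read by resazurin incubation for 2 h, fluorescence at 590 nm.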

Another assay deals with ERK2 (Homo sapiens, UniProt P28482). Kind of assay: Isothermal titration calorimetry. In kind it is binding. Conditions: ITC.
The next assay deals with ERK2 mutants. The assay can be described thus: Bio-layer interferometry binding kinetics on ERK2 mutants. Also noted: species or system human.
A further assay has as its target JNK3 (Homo sapiens, UniProt P53779). Kind of assay: Enzymatic IC50 assay. The format is biochemical.
The test system of a further assay is V-C8 cells. The assay can be described thus: Cell viability of BRCA2-deficient versus BRCA2-complemented cells. The following applies: three-day exposure. In kind it is cell-based, hamster. The gist of the method: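 They were exposed to test compound for three days over a concentration range, then incubated 2 h in resazurin-containing medium; fluorescence was read at 590 nm.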

For assay [3], the target named is T1, ERK1. The assay can be described thus: Enzymatic IC50 assay. The format is biochemical.
Assay [4] relates to CLK1, CLK2, JNK2, CSNK2A1/A2, DRAK1 and TTK. Kind of assay: Bio-layer interferometry binding kinetics on off-targets. Also noted: species or system human. The following applies: BLI, 25 °C. The gist of the method:
as §1

Assay [5] deals with HEK293T cells lacking RAD51. The assay can be described thus: Cell viability of RAD51 siRNA-depleted cells. In kind it is cell-based, human. The following applies: six-day exposure. A digest of the protocol: as §2
The test system of assay [6] is MDA-MB-231 cells (pERK, pRSK1, pETS1). The assay can be described thus: ERK signalling after inhibitor wash-out, Western blotting. The following applies: 500 nM for 4 hours. In kind it is cell-based, human. The gist of the method:
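MDA-MB-231 cells in DMEM/10% FBS with penicillin/streptomycin were treated with ERK inhibitor for 4 h, washed twice in PBS and released into fresh medium for 0.5, 1 and 2 h. Cells were trypsinised and lysed in SDS loading buffer with sonication. Equal protein was immunoblotted for pERK, pRSK and pETS1, with total ERK1/2, GAPDH or α-tubulin as loading controls. Band intensities were normalised to DMSO-treated cells.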
Background: A western blot detects proteins with antibodies after separation by electrophoresis.

Entries after “also recorded” stand apart in the source; their conditions may differ.

T1 sequence (P27361 whole entry): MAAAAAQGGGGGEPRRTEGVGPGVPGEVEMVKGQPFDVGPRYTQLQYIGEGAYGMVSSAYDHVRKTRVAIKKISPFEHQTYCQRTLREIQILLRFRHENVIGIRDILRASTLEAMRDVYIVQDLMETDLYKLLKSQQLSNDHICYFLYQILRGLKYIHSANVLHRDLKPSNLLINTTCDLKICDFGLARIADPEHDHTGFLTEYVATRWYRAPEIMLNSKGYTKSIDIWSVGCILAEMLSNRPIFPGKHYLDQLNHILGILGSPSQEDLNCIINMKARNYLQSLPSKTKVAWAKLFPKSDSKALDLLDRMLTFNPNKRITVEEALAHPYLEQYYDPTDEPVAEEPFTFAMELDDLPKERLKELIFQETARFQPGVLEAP
ERK2, sequence (P28482 whole entry): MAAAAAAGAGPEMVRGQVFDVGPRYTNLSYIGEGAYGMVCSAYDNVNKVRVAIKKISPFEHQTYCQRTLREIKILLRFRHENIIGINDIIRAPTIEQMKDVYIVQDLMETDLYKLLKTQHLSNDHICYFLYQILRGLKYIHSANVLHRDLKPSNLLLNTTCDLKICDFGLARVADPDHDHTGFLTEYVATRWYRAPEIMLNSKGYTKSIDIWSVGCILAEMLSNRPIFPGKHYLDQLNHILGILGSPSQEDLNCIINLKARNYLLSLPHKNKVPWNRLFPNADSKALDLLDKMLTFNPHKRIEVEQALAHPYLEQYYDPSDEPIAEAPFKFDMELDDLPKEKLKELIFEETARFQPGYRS
Cdc2-like kinase 2 (CLK2), sequence (P49760 whole entry): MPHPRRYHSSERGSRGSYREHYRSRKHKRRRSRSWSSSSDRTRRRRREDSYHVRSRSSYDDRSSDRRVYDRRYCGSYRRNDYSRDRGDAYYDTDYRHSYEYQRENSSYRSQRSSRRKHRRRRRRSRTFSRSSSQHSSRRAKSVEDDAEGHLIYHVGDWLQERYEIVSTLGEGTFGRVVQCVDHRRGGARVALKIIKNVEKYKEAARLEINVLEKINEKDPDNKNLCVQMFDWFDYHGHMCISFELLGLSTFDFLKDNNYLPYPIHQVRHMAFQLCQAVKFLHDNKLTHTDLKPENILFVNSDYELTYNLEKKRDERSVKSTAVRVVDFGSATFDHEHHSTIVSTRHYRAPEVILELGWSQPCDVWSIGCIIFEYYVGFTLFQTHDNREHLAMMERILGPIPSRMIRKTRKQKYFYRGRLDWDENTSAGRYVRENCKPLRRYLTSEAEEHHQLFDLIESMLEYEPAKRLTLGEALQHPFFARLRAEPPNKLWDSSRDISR
JNK3, sequence (P53779 whole entry): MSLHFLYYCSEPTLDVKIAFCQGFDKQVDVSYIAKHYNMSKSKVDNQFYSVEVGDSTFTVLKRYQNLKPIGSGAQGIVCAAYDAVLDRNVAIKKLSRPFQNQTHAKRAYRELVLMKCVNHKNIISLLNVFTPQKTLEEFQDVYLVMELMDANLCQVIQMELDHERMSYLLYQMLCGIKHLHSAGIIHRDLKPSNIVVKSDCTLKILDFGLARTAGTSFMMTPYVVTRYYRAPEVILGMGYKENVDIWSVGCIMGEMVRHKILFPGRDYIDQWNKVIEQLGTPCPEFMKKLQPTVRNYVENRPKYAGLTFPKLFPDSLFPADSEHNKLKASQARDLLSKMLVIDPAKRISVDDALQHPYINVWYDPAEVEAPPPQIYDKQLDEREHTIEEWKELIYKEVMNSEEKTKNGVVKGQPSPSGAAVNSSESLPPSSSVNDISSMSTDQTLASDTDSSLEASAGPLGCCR
CSNK2A2, sequence (P19784 whole entry): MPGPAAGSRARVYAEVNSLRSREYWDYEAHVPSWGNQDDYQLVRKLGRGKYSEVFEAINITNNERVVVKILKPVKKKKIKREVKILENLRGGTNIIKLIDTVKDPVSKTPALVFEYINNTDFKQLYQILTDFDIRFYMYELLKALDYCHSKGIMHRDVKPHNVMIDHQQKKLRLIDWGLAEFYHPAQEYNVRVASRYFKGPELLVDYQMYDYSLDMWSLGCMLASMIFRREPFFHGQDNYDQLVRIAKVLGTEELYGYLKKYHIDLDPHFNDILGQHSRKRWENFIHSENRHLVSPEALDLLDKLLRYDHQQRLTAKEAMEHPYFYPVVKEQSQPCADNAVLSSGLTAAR

For the compound `O=C(Nc1ccc2[nH]nc(-c3ccncc3)c2c1)[C@@H]1CCN(CC(=O)N2CCN(c3ccc(-c4ncccn4)cc3)CC2)C1` [SCH772984], the “binding kinetics (association and dissociation)” value in the assay on ERK1/2 was “slow binding kinetics”; in assay [4], “fast association and dissociation rates”. In addition, the “sensitization by BRCA2 knockdown” value in the assay on MDA-MB 231 cells and with HEK293T cells was “sensitized” throughout. Moreover, the “IC50 in the enzymatic assay” value at CSNK2A2 was “no activity”. The results for the concentration for half-maximal inhibition (IC50) (in [1]; at JNK3; at ERK1 [3]) were 104 nM, 632 nM and 8.3 nM, respectively. Further, the binding enthalpy change result at ERK1 [2] and at ERK2 was “about −20 kcal/mol” in each case. In addition, in the assay on ERK2 mutants (listed as SCH771984), the binding kinetics entry is “retained slow association and dissociation kinetics; also recorded: still showed slow binding kinetics”. The “cell survival of BRCA2-deficient compared with BRCA2-complemented cells” value in the assay with V-C8 cells is reported as “significant reduction in cell survival”.
Turning to `Cc1cnc(Nc2ccc(F)cc2Cl)nc1-c1c[nH]c(C(=O)N[C@H](CO)c2cccc(Cl)c2)c1` [VTX-11e], the “binding kinetics (association and dissociation)” value with ERK1/2 was “slow association and dissociation patterns”. Moreover, in the assay with ERK1/2 (estimated), the dissociation half-life was 35 to 46 min. Besides, in the assay with HEK293T cells, the “sensitization by BRCA2 knockdown” value is “sensitized”. Also, the binding kinetics result in the assay on ERK2 mutants (BLI, double mutants Y36Q/Y64K and Y36Q/Y64D) was “increase inhibitor off-rates further”; with ERK2 mutants (BLI, single mutants Y36Q and Y64K), “significantly reduced inhibitor off-rates”. Further, the “cell survival of BRCA2-deficient compared with BRCA2-complemented cells” value with V-C8 cells is given as “Significant differences in cell survival”. The “cell killing of RAD51-depleted relative to control cells” value in assay [5] is given as “significant increase in cell killing”.
On to `O=C(c1cc(Cc2n[nH]c(=O)c3ccccc23)ccc1F)N1CCN(C(=O)C2CC2)CC1` [olaparib], for which the “cell killing of RAD51-depleted relative to control cells” value in assay [5] is recorded as “specific elimination of RAD51-depleted cells”.
In the case of `Nc1ncnc2c1c(I)cn2[C@@H]1O[C@H](CO)[C@@H](O)[C@H]1O` [5-iTU, 5-iodotubercidin], the “binding kinetics (association and dissociation)” value in the assay with ERK1/2 is on record as “fast kinetic behaviours”.
On to `Nc1[nH]nc2nnc(-c3c(-c4ccccc4)nn4ccccc34)cc12` [FR180204], for which, in the assay with ERK1/2, the “binding kinetics (association and dissociation)” value was “fast kinetic behaviours”. For the same compound, the pRSK1 inhibition result in [6] was “not see a strong effect”.

For orientation: IC50 means the concentration that gives 50% inhibition.
